Source: ChEMBL document CHEMBL5143748, “Quinolines and Oxazino-quinoline Derivatives as Small Molecule GLI1 Inhibitors Identified by Virtual Screening” (ACS Med Chem Lett, 2022)
Activity calls are given as the source filed them. No cut-off for these calls is given here.

What was measured:
Daoy = experiment: Antiproliferative activity against human DaOY cells assessed as reduction in cell viability incubated for 72 hrs by trypan blue or crystal violet staining based assay; type: functional
Summary of the method: (§1)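 IC50 in micromolar, fitted from triplicate experiments in human melanoma A375 and medulloblastoma DAOY cells.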

NIH3T3 = experiment: Inhibition of hedgehog signalling in SAG-induced mouse NIH3T3 cells assessed as decrease in GLI1 protein expression level at 1 uM for 48 hrs by Western blot analysis; type: cell-based
Summary of the method: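 Murine NIH3T3 cells, endogenous Hh pathway activated with the SMO agonist SAG (100 nM), co-treated with compound (1 μM), DMSO vehicle or GANT61 (5 μM) for 48 h. Endogenous GLI1 detected by Western blot with HSP90 as loading control. Reduction graded qualitatively, e.g. "+" weak, "NA" not affected.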

A-375 = experiment: Antiproliferative activity against human A375 cells assessed as reduction in cell viability incubated for 72 hrs by trypan blue or crystal violet staining based assay; type: functional; settings: A-375, 72 h; summary of the method: as §1

Row | Compound | IC50 (A-375) [nM] | IC50 (Daoy) [nM] | inhibition (NIH3T3)
1 | Fc1cnc2c3c(ccc2c1)CN(C1CCCCC1)CO3 | 500 | 300 | Active
2 | c1cnc2c3c(ccc2c1)CN(C1CCCCC1)CO3 | 300 | 500 | Active
3 | CCCCOc1ccnc2c(O)c(CNC(=O)C3CCCCC3)ccc12 | 540 | 510 | Active
4 | c1ccc2c(c1)CCCC2N1COc2c(ccc3cccnc23)C1 (stereo not given) | 300 | 600 | Active
5 | O=C(NCc1ccc2cccnc2c1O)C1CCCCC1 | 910 | 720 | Active
6 | CCCCC(=O)NC(c1ccc(Cl)cc1Cl)c1ccc2cccnc2c1O (stereo not given) | 1120 | 150 | Active
7 | O=C(NC(c1ccc(Cl)cc1Cl)c1ccc2cccnc2c1O)C1CCCC1 (stereo not given) | 320 | 150 | Active
8 | CC1CCC(N2COc3c(ccc4cccnc34)C2)CC1 (stereo not given) | 420 | 550 | Active
9 | Clc1cnc2c3c(ccc2c1)CN(CCCN1CCOCC1)CO3 | 150 | 1200 | Active
10 | CCCCC(=O)NC(c1ccc(Cl)c(Cl)c1)c1ccc2cccnc2c1O (stereo not given) | 320 | 100 | Active
11 | c1cnc2c3c(ccc2c1)CN(CC1CCCCC1)CO3 | 380 | 1000 | Active
12 | c1cnc2c3c(ccc2c1)CN(C1CCCCCCC1)CO3 | 280 | 290 | Active
13 | CCCCN1COc2c(ccc3cc(Cl)cnc23)C1 | 490 | 380 | Active
14 | Oc1c(C(NCCc2ccccc2)c2ccc(Cl)cc2Cl)ccc2cccnc12 (stereo not given) | 190 | 150 | Active
15 | CCCCC(=O)NC(c1ccc(Cl)cc1)c1ccc2cccnc2c1O (stereo not given) | 710 | 330 | Active
16 | O=C(NC(c1ccc(Cl)cc1Cl)c1ccc2cccnc2c1O)C1CCCCC1 (stereo not given) | 1010 | 240 | Active
17 | c1cnc2c3c(ccc2c1)CN(C1CCCCCC1)CO3 | 880 | 1200 | Active
18 | c1ccc(CCN2COc3c(ccc4cccnc34)C2)cc1 | 130 | 190 | Active
19 | COc1ccc(CN2COc3c(ccc4cccnc34)C2)cc1 | 580 | 870 | Active
20 | Oc1c(CNCCc2ccccc2)ccc2cccnc12 | 390 | 330 | Active
21 | O=C(NCc1ccc2c(OCc3ccccc3)ccnc2c1O)C1CCCCC1 | 550 | 260 | Active
22 | Fc1cnc2c3c(ccc2c1)CN(CCc1ccccc1)CO3 | 1100 | 1400 | Active

Further lines, with some results ahead:

Row | IC50 (A-375) [nM] | Compound | IC50 (Daoy) [nM] | inhibition (NIH3T3)
23 | 130 | CCCC(=O)NC(c1ccc(OC)c(OC)c1)c1ccc2cccnc2c1O (stereo not given) | 110 | Active
24 | 110 | COc1ccc(C(NC(C)=O)c2cc(Cl)c3cccnc3c2O)cc1OC (stereo not given) | 210 | Active
25 | 130 | COc1ccc(C(NC(=O)C(C)C)c2cc(Cl)c3cccnc3c2O)cc1OC (stereo not given) | 100 | Active
26 | 100 | CCCC(=O)NC(c1ccccc1Cl)c1cc(Cl)c2cccnc2c1O (stereo not given) | 100 | Active
27 | 130 | CCCC(=O)NC(c1ccc(N(CC)CC)cc1)c1cc(Cl)c2cccnc2c1O (stereo not given) | 100 | Active
28 | 120 | CCCC(=O)NC(c1ccc(C(C)C)cc1)c1cc(Cl)c2cccnc2c1O (stereo not given) | 90 | Active
29 | 120 | CCCC(=O)NC(c1ccc(Cl)cc1)c1cc(Cl)c2cccnc2c1O (stereo not given) | 100 | 
30 | 90 | CCCCC(=O)NC(c1cc(Cl)cc(Cl)c1)c1ccc2cccnc2c1O (stereo not given) | 140 | Active
31 | 130 | CCCC(=O)NC(c1ccccc1)c1cc(Cl)c2cccnc2c1O (stereo not given) | 110 | 
32 | 120 | CCCC(=O)NC(c1ccc(C)cc1)c1cc(Cl)c2cccnc2c1O (stereo not given) | 100 | Active
33 | 120 | C1=C(CCN2COc3c(ccc4cccnc34)C2)CCCC1 | 230 | Active
34 | 110 | CCCC(=O)NC(c1ccc(Cl)cc1Cl)c1ccc2cccnc2c1O (stereo not given) | 190 | Active
